Consider 20 compounds from ChEMBL document CHEMBL4837210 (Eur J Med Chem, 2021).

For orientation: MIC means the least concentration at which growth counts as inhibited.

Common to all, as to format: functional
In assay [1] the test system is Staphylococcus aureus. As to the kind of experiment: Antibacterial activity against methicillin-resistant Staphylococcus aureus ATCC 43300 assessed as inhibition of bacterial growth by broth microdilution method. Particulars: time 24 hrs. The method, boiled down:
(§1)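 Broth microdilution MIC. A 0.5 McFarland suspension was diluted 10-fold and added at 1.5 × 10⁷ cfu/mL to 2-fold dilutions (0.125–64) in Mueller Hinton broth. Incubated aerobically 24 h at 37 °C. MIC was the lowest concentration with no visible turbidity.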
A general note: In broth dilution the organism is exposed to a series of concentrations in liquid medium.

A further assay concerns Bacillus subtilis. As to the kind of experiment: Antibacterial activity against penicillin-susceptible Bacillus subtilis ATCC 9372 assessed as bacterial growth inhibition incubated for 24 hrs by CLSI protocol based broth microdilution method.
Another assay concerns Escherichia coli. As to the kind of experiment: Antibacterial activity against penicillin-susceptible Escherichia coli ATCC 25922 assessed as inhibition of bacterial growth measured by broth microdilution method. Particulars: time 24 hrs. The method, boiled down: (§2)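 Broth microdilution in Mueller Hinton broth. A 0.5 McFarland suspension was diluted tenfold, giving an inoculum of 1.5 × 10⁷ cfu/mL. This was added to 2-fold serial compound dilutions from […]. Plates were incubated aerobically at 37 °C for 24 h. MIC was the lowest concentration with no visible turbidity.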

The subject of a further assay is Pseudomonas aeruginosa. The assay is described as follows: Antibacterial activity against penicillin-susceptible Pseudomonas aeruginosa ATCC27853 assessed as bacterial growth inhibition incubated for 24 hrs by CLSI protocol based broth microdilution method.
Assay [2] deals with Staphylococcus aureus. As to the kind of experiment: Antibacterial activity against penicillin-resistant Staphylococcus aureus assessed as inhibition of bacterial growth measured by broth microdilution method. The note with it: time 24 hrs. The method, boiled down: as §1
The next assay relates to Bacillus pumilus. The assay is described as follows: Antibacterial activity against penicillin-susceptible Bacillus pumilus CMCC 63202 assessed as bacterial growth inhibition by broth dilution method. The note with it: time 24 hrs. The method, boiled down: as §2
Assay [3] deals with Staphylococcus epidermidis. As to the kind of experiment: Antibacterial activity against penicillin-resistant Staphylococcus epidermidis assessed as inhibition of bacterial growth measured by broth microdilution method. Particulars: time 24 hrs.
The subject of assay [4] is Streptococcus pyogenes. The assay is described as follows: Antibacterial activity against erythromycin-resistant Streptococcus pyogenes 2 assessed as bacterial growth inhibition incubated for 24 hrs by CLSI protocol based broth microdilution method.
For assay [5], the system named is Staphylococcus aureus. As to the kind of experiment: Antibacterial activity against erythromycin-susceptible Staphylococcus aureus ATCC 25923 assessed as bacterial growth inhibition incubated for 24 hrs by CLSI protocol based broth microdilution method.
For assay [6], the system named is Streptococcus pyogenes. The assay is described as follows: Antibacterial activity against erythromycin-susceptible Streptococcus pyogenes clinical isolate 1 assessed as bacterial growth inhibition incubated for 24 hrs by CLSI protocol based broth microdilution method.
For assay [7], the system named is Staphylococcus aureus. The assay is described as follows: Antibacterial activity against Staphylococcus aureus assessed as inhibition of bacterial growth measured by broth microdilution method. Particulars: time 24 hrs. The method, boiled down:
as §2

Regarding `CCCCc1ccc(/C=C/c2c3ccccc3[n+](C)c3ccccc23)cc1.[I-]`, the MIC is 8 µg/mL in the assay with Staphylococcus aureus [1]; 1 µg/mL in the assay on Bacillus subtilis; more than 64 µg/mL with Escherichia coli; more than 64 µg/mL with Pseudomonas aeruginosa; 8 µg/mL in the assay with Staphylococcus aureus [2]; 0.5 µg/mL in the assay with Bacillus pumilus. Moreover, the MIC in assay [3] is 2 µg/mL; with Streptococcus pyogenes [4], 0.5 µg/mL; with Staphylococcus aureus [5], 1 µg/mL; in the assay on Streptococcus pyogenes [6], 0.5 µg/mL; with Staphylococcus aureus [7] it was 2 µg/mL.
Take `CC(C)Nc1c2ccccc2[n+](C)c2ccccc12.[Cl-]`: the MIC (with Staphylococcus aureus [1]; in the assay on Bacillus subtilis; in the assay with Escherichia coli; with Pseudomonas aeruginosa; in the assay on Bacillus pumilus; in assay [3]) was more than 64 µg/mL throughout. Moreover, the MIC in the assay on Streptococcus pyogenes [4], in the assay on Staphylococcus aureus [5], with Streptococcus pyogenes [6] and with Staphylococcus aureus [7] was more than 64 µg/mL in each case.
For the compound `C[n+]1c2ccccc2c(Nc2nccs2)c2ccccc21.[Cl-]`, the MIC (in the assay on Staphylococcus aureus [1]; in the assay with Bacillus subtilis; in the assay with Escherichia coli; with Pseudomonas aeruginosa; with Bacillus pumilus; in assay [3]) was more than 64 µg/mL throughout. In addition, the MIC in the assay on Streptococcus pyogenes [4], with Staphylococcus aureus [5], with Streptococcus pyogenes [6] and in the assay on Staphylococcus aureus [7] was more than 64 µg/mL each time.
Turning to `C[n+]1c2ccccc2c(Nc2ccc(F)cc2F)c2ccccc21.[Cl-]`, the MIC (with Staphylococcus aureus [1]; with Bacillus subtilis; in the assay on Escherichia coli; in the assay with Pseudomonas aeruginosa; in the assay on Bacillus pumilus; in [3]) was more than 64 µg/mL each time. For the same compound, the MIC in the assay with Streptococcus pyogenes [4], with Staphylococcus aureus [5], in the assay with Streptococcus pyogenes [6] and in the assay on Staphylococcus aureus [7] was more than 64 µg/mL throughout.
Take `COc1ccc(Nc2c3ccccc3[n+](C)c3ccccc23)c(OC)c1.[Cl-]`: the MIC (with Staphylococcus aureus [1]; in the assay on Bacillus subtilis; with Escherichia coli; with Pseudomonas aeruginosa; in the assay on Bacillus pumilus; in assay [3]) was more than 64 µg/mL throughout. Besides, the MIC in the assay with Streptococcus pyogenes [4], in the assay with Staphylococcus aureus [5], with Streptococcus pyogenes [6] and with Staphylococcus aureus [7] was more than 64 µg/mL throughout.
On to `O=C(O)c1cn(C2CC2)c2cc(N3CCNCC3)c(F)cc2c1=O` [CIPROFLOXACIN], for which the MIC (in the assay with Staphylococcus aureus [2]; in assay [3]) was more than 64 µg/mL throughout.
With `C[n+]1c2ccccc2c(Nc2ccc(Cl)cc2Cl)c2ccccc21.[Cl-]`, the MIC (with Staphylococcus aureus [1]; in the assay on Bacillus subtilis; with Escherichia coli; with Pseudomonas aeruginosa; in the assay with Bacillus pumilus; in [3]) was more than 64 µg/mL throughout. For the same compound, the MIC in the assay with Streptococcus pyogenes [4], in the assay with Staphylococcus aureus [5], in the assay on Streptococcus pyogenes [6] and with Staphylococcus aureus [7] was more than 64 µg/mL throughout.
As for `CCNc1c2ccccc2[n+](C)c2ccccc12.[Cl-]`, the MIC was more than 64 µg/mL with Staphylococcus aureus [1]; 64 µg/mL in the assay on Bacillus subtilis; more than 64 µg/mL in the assay on Escherichia coli; more than 64 µg/mL in the assay on Pseudomonas aeruginosa; more than 64 µg/mL in the assay on Bacillus pumilus; more than 64 µg/mL in [3]. Also, the MIC in the assay on Streptococcus pyogenes [4] is 64 µg/mL; in the assay on Staphylococcus aureus [5] it was more than 64 µg/mL; in the assay on Streptococcus pyogenes [6] it was 64 µg/mL; in the assay with Staphylococcus aureus [7], more than 64 µg/mL.
In the case of `C[n+]1c2ccccc2c(Nc2ccccc2-c2ccccc2)c2ccccc21.[Cl-]`, the MIC (in the assay with Staphylococcus aureus [1]; in the assay with Bacillus subtilis; with Escherichia coli; in the assay on Pseudomonas aeruginosa; in the assay on Bacillus pumilus; in assay [3]) was more than 64 µg/mL in each case. Moreover, the MIC in the assay with Streptococcus pyogenes [4], with Staphylococcus aureus [5], in the assay on Streptococcus pyogenes [6] and in the assay on Staphylococcus aureus [7] was more than 64 µg/mL throughout.
For `C[n+]1c2ccccc2c(NC2CC2)c2ccccc21.[Cl-]`, the MIC (with Staphylococcus aureus [1]; with Bacillus subtilis; in the assay on Escherichia coli; with Pseudomonas aeruginosa; in the assay on Bacillus pumilus; in assay [3]) was more than 64 µg/mL throughout. The MIC in the assay with Streptococcus pyogenes [4] was 64 µg/mL; in the assay with Staphylococcus aureus [5], more than 64 µg/mL; with Streptococcus pyogenes [6], more than 64 µg/mL; in the assay on Staphylococcus aureus [7], more than 64 µg/mL.
On to `COc1ccccc1Nc1c2ccccc2[n+](C)c2ccccc12.[Cl-]`, for which the MIC (in the assay on Staphylococcus aureus [1]; in the assay with Bacillus subtilis; in the assay with Escherichia coli; with Pseudomonas aeruginosa; in the assay on Bacillus pumilus; in [3]) was more than 64 µg/mL in each case. Besides, the MIC in the assay on Streptococcus pyogenes [4], with Staphylococcus aureus [5], with Streptococcus pyogenes [6] and in the assay with Staphylococcus aureus [7] was more than 64 µg/mL throughout.
With `C[n+]1c2ccccc2c(-c2ccc(C=O)cc2)c2ccccc21.[I-]`, the MIC (in the assay with Staphylococcus aureus [1]; in the assay with Bacillus subtilis; with Escherichia coli; in the assay on Pseudomonas aeruginosa; with Bacillus pumilus; in assay [3]) was more than 64 µg/mL each time. Also, the MIC with Streptococcus pyogenes [4] is more than 64 µg/mL; with Staphylococcus aureus [5], 64 µg/mL; with Streptococcus pyogenes [6], 64 µg/mL; with Staphylococcus aureus [7], more than 64 µg/mL.
Consider `C[n+]1c2ccccc2c(Nc2ccccc2C(F)(F)F)c2ccccc21.[Cl-]`, for which the MIC (with Staphylococcus aureus [1]; in the assay with Bacillus subtilis; with Escherichia coli; in the assay on Pseudomonas aeruginosa; with Bacillus pumilus; in [3]) was more than 64 µg/mL in each case. Further, the MIC in the assay on Streptococcus pyogenes [4], with Staphylococcus aureus [5], with Streptococcus pyogenes [6] and in the assay on Staphylococcus aureus [7] was more than 64 µg/mL throughout.
Consider `CCCNc1c2ccccc2[n+](C)c2ccccc12.[Cl-]`, for which the MIC is more than 64 µg/mL in the assay on Staphylococcus aureus [1]; more than 64 µg/mL in the assay on Bacillus subtilis; more than 64 µg/mL with Escherichia coli; more than 64 µg/mL with Pseudomonas aeruginosa; more than 64 µg/mL with Bacillus pumilus; 64 µg/mL in [3]. Besides, the MIC in the assay on Streptococcus pyogenes [4] is 64 µg/mL; in the assay on Staphylococcus aureus [5], more than 64 µg/mL; in the assay on Streptococcus pyogenes [6], 32 µg/mL; in the assay with Staphylococcus aureus [7], more than 64 µg/mL.
In the case of `C[n+]1c2ccccc2c(Nc2ccccn2)c2ccccc21.[Cl-]`, the MIC in the assay with Staphylococcus aureus [1] is more than 64 µg/mL; in the assay with Bacillus subtilis, 64 µg/mL; in the assay on Escherichia coli it was more than 64 µg/mL; in the assay on Pseudomonas aeruginosa, more than 64 µg/mL; in the assay on Bacillus pumilus, more than 64 µg/mL; in assay [3] it was more than 64 µg/mL. Also, the MIC in the assay on Streptococcus pyogenes [4], in the assay with Staphylococcus aureus [5], in the assay with Streptococcus pyogenes [6] and in the assay on Staphylococcus aureus [7] was more than 64 µg/mL in each case.
Take `C[n+]1c2ccccc2c(NC2CCCCC2)c2ccccc21.[Cl-]`: the MIC in the assay with Staphylococcus aureus [1] is more than 64 µg/mL; in the assay with Bacillus subtilis, 32 µg/mL; in the assay on Escherichia coli, more than 64 µg/mL; in the assay on Pseudomonas aeruginosa it was more than 64 µg/mL; in the assay with Bacillus pumilus, more than 64 µg/mL; in assay [3], more than 64 µg/mL. Besides, the MIC with Streptococcus pyogenes [4] is 64 µg/mL; in the assay with Staphylococcus aureus [5] it was more than 64 µg/mL; in the assay with Streptococcus pyogenes [6] it was more than 64 µg/mL; with Staphylococcus aureus [7] it was more than 64 µg/mL.
Take `C[n+]1c2ccccc2c(Nc2ncccn2)c2ccccc21.[Cl-]`: the MIC (with Staphylococcus aureus [1]; with Bacillus subtilis; in the assay on Escherichia coli; in the assay on Pseudomonas aeruginosa; in the assay with Bacillus pumilus; in assay [3]) was more than 64 µg/mL in each case. For the same compound, the MIC in the assay on Streptococcus pyogenes [4], in the assay with Staphylococcus aureus [5], in the assay on Streptococcus pyogenes [6] and with Staphylococcus aureus [7] was more than 64 µg/mL in each case.
In the case of `C[n+]1c2ccccc2c(Nc2ccccc2)c2ccccc21.[Cl-]`, the MIC (with Staphylococcus aureus [1]; in the assay with Bacillus subtilis; in the assay on Escherichia coli; in the assay with Pseudomonas aeruginosa; with Bacillus pumilus; in assay [3]) was more than 64 µg/mL each time. For the same compound, the MIC in the assay with Streptococcus pyogenes [4], with Staphylococcus aureus [5], in the assay with Streptococcus pyogenes [6] and in the assay with Staphylococcus aureus [7] was more than 64 µg/mL each time.
Take `CCc1ccccc1Nc1c2ccccc2[n+](C)c2ccccc12.[Cl-]`: the MIC (in the assay with Staphylococcus aureus [1]; in the assay with Bacillus subtilis; in the assay on Escherichia coli; in the assay with Pseudomonas aeruginosa; in the assay on Bacillus pumilus; in [3]) was more than 64 µg/mL throughout. Moreover, the MIC in the assay on Streptococcus pyogenes [4], in the assay on Staphylococcus aureus [5], in the assay on Streptococcus pyogenes [6] and in the assay with Staphylococcus aureus [7] was more than 64 µg/mL each time.
As to `Cc1ccc(Nc2c3ccccc3[n+](C)c3ccccc23)c(C)c1.[Cl-]`, the MIC (in the assay with Staphylococcus aureus [1]; in the assay on Bacillus subtilis; in the assay on Escherichia coli; in the assay on Pseudomonas aeruginosa; in the assay on Bacillus pumilus; in assay [3]) was more than 64 µg/mL each time. The MIC in the assay with Streptococcus pyogenes [4], in the assay on Staphylococcus aureus [5], with Streptococcus pyogenes [6] and with Staphylococcus aureus [7] was more than 64 µg/mL in each case.
